Activity calls are given as the source filed them. The rule behind the calls is not given here.

Experimental findings from ChEMBL document CHEMBL5705905, “Pharmacological targeting of kinases MST1 and MST2 augments tissue repair and regeneration” (Sci Transl Med, 2016) are described below.

The target of data set [1] is T1, Serine/threonine-protein kinase 4 (Homo sapiens, UniProt Q13043).
T1 sequence (Q13043 whole entry): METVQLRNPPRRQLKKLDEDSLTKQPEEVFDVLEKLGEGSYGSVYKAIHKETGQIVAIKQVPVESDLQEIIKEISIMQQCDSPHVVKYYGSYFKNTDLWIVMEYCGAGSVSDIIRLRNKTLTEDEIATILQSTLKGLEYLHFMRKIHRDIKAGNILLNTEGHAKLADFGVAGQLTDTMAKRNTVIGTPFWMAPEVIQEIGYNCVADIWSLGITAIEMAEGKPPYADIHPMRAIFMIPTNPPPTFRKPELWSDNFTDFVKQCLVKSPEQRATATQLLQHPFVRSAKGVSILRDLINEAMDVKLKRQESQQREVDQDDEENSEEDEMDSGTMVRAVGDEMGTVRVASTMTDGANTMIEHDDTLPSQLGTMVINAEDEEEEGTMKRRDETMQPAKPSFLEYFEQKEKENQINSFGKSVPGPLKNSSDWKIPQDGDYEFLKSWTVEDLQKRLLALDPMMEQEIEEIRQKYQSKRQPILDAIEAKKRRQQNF
The data set is described as follows: Inhibition of recombinant His-tagged full-length MST1 (unknown origin) expressing in Escherichia coli assessed as MOB1a phosphorylation level incubated for 30 min in the presence of 100 uM ATP by immunoblot analysis.

Another data set is filed under the species Homo sapiens. The data set is described as follows: Inhibition of ALK C1156V mutant (unknown origin) assessed as remaining activity at 1 uM by Kinome scan method relative to control. In short, it runs like this: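 KINOMEscan active-site-dependent competition-binding panel of 468 kinases, compound at 1 μM from a DMSO stock. Result reported as ctrl% = (test signal − positive control signal)/(negative control signal − positive control signal) × 100. The negative control is DMSO (100%) and the positive control is a control compound (0%). Lower ctrl% means tighter binding.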

Data set [2] deals with Calcium/calmodulin-dependent protein kinase type 1D (Homo sapiens) (UniProt Q8IU85). The data set is described as follows: Inhibition of CAMK1D (unknown origin) assessed as remaining activity at 1 uM by Kinome scan method relative to control. In short, it runs like this:
(§1)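 Active-site-dependent competition-binding profiling (KINOMEscan) at 1 μM against a 468-kinase panel; compound supplied from a 10 mM DMSO stock. Read-out is ctrl% = (test signal − positive control signal)/(negative control signal − positive control signal) × 100. DMSO is the negative control (100%) and a control compound the positive control (0%). Lower ctrl% means tighter binding.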

In data set [3] the target is Calcium/calmodulin-dependent protein kinase type IV (Homo sapiens) (UniProt Q16566). Description: Inhibition of CAMK4 (unknown origin) assessed as remaining activity at 1 uM by Kinome scan method relative to control. In outline:
as §1

In data set [4] the target is Fibroblast growth factor receptor 1 (Homo sapiens) (UniProt P11362). Description: Inhibition of FGFR1 (unknown origin) assessed as remaining activity at 1 uM by Kinome scan method relative to control.
The subject of data set [5] is Receptor-type tyrosine-protein kinase FLT3 (Homo sapiens), P36888 [R834Q]. The data set is described as follows: Inhibition of FLT3 R834Q mutant (unknown origin) assessed as remaining activity at 1 uM by Kinome scan method relative to control.
The target in data set [6] is Homeodomain-interacting protein kinase 1 (Homo sapiens) (UniProt Q86Z02). The data set is described as follows: Inhibition of HIPK1 (unknown origin) assessed as remaining activity at 1 uM by Kinome scan method relative to control.
Data set [7] has as its target Inhibitor of nuclear factor kappa-B kinase subunit beta (Homo sapiens) (UniProt O14920). Description: Inhibition of IKK-beta (unknown origin) assessed as remaining activity at 1 uM by Kinome scan method relative to control.
The target of data set [8] is Tyrosine-protein kinase JAK1 (Homo sapiens, UniProt P23458). Description: Inhibition of JAK1 JH1 domain (unknown origin) assessed as remaining activity at 1 uM by Kinome scan method relative to control.
Sequence of Tyrosine-protein kinase JAK1 (P23458 whole entry, the tested form may be a part, canonical isoform): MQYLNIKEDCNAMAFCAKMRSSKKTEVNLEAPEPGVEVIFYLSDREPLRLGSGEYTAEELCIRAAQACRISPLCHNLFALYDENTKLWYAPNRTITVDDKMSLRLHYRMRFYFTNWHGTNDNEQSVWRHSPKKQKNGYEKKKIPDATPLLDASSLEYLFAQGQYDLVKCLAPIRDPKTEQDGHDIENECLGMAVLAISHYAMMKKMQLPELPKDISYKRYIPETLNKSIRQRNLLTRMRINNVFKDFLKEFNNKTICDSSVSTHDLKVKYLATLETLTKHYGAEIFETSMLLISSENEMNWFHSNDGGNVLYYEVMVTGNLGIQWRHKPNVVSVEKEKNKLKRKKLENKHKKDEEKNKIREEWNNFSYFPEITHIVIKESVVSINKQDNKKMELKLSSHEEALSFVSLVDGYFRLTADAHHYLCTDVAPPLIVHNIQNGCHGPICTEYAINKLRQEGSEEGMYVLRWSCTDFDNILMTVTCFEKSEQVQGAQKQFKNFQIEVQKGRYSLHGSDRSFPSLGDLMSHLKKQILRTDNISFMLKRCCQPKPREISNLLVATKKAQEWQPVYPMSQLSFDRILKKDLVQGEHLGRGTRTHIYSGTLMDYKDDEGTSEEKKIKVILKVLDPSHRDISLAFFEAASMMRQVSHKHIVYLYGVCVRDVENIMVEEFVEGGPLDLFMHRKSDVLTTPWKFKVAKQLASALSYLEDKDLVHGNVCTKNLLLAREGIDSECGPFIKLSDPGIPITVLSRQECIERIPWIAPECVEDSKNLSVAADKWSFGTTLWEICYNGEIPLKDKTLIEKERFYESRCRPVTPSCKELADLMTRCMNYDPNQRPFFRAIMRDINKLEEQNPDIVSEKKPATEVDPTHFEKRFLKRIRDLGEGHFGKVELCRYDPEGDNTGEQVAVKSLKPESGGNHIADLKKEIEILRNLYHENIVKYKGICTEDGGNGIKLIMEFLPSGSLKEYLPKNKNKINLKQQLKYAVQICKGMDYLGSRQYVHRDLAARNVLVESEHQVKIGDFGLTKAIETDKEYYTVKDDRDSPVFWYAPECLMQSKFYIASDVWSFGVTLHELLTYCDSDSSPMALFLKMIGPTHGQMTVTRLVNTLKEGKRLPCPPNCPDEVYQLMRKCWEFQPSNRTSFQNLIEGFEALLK
Data set [9] has as its system Phosphatidylinositol 4,5-bisphosphate 3-kinase catalytic subunit alpha isoform (Homo sapiens), P42336 [E545K]. The data set is described as follows: Inhibition of PIK3CA E545K mutant (unknown origin) assessed as remaining activity at 1 uM by Kinome scan method relative to control.
Data set [10] has as its system Phosphatidylinositol 4,5-bisphosphate 3-kinase catalytic subunit alpha isoform (Homo sapiens), P42336 [H1047L]. Description: Inhibition of PIK3CA H1047L mutant (unknown origin) assessed as remaining activity at 1 uM by Kinome scan method relative to control.
For data set [11], the target named is Phosphatidylinositol 4,5-bisphosphate 3-kinase catalytic subunit gamma isoform (Homo sapiens, UniProt P48736). The data set is described as follows: Inhibition of PIK3CG (unknown origin) assessed as remaining activity at 1 uM by Kinome scan method relative to control.
In data set [12] the target is cAMP-dependent protein kinase catalytic subunit beta (Homo sapiens) (UniProt P22694). Description: Inhibition of PKAC-beta (unknown origin) assessed as remaining activity at 1 uM by Kinome scan method relative to control.
Data set [13] deals with Protein kinase C theta type (Homo sapiens) (UniProt Q04759). Description: Inhibition of PRKCQ (unknown origin) assessed as remaining activity at 1 uM by Kinome scan method relative to control.
Data set [14] deals with Serine/threonine-protein kinase D1 (Homo sapiens) (UniProt Q15139). The data set is described as follows: Inhibition of PRKD1 (unknown origin) assessed as remaining activity at 1 uM by Kinome scan method relative to control.
Sequence of Serine/threonine-protein kinase D1 (Homo sapiens) (Q15139 whole entry): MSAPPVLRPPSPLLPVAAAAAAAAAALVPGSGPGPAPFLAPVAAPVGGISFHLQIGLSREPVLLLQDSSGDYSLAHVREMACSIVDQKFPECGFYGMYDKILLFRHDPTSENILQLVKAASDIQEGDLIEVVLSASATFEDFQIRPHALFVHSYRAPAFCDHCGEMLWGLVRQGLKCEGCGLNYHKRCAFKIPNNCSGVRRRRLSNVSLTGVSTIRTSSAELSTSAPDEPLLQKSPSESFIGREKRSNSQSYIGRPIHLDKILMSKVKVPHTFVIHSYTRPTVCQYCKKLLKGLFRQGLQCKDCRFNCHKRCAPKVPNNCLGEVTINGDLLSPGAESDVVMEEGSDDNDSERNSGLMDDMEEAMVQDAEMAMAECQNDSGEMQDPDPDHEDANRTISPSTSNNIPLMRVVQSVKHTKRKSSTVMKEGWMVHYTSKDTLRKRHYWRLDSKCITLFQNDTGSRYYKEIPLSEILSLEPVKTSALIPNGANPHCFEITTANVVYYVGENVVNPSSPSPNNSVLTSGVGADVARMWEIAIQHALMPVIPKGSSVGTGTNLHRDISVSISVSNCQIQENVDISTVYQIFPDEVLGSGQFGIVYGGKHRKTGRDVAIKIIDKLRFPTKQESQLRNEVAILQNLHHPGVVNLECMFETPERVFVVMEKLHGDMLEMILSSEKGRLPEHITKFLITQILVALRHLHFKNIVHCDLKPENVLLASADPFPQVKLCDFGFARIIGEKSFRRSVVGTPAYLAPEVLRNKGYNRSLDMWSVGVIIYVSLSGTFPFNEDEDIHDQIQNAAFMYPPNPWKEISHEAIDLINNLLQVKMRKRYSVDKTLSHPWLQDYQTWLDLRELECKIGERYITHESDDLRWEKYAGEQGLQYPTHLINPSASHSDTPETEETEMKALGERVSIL
The target in data set [15] is Proto-oncogene tyrosine-protein kinase Src (Homo sapiens) (UniProt P12931). Description: Inhibition of SRC (unknown origin) assessed as remaining activity at 1 uM by Kinome scan method relative to control.
Sequence of Proto-oncogene tyrosine-protein kinase Src (Homo sapiens) (P12931 2-536 limits assumed): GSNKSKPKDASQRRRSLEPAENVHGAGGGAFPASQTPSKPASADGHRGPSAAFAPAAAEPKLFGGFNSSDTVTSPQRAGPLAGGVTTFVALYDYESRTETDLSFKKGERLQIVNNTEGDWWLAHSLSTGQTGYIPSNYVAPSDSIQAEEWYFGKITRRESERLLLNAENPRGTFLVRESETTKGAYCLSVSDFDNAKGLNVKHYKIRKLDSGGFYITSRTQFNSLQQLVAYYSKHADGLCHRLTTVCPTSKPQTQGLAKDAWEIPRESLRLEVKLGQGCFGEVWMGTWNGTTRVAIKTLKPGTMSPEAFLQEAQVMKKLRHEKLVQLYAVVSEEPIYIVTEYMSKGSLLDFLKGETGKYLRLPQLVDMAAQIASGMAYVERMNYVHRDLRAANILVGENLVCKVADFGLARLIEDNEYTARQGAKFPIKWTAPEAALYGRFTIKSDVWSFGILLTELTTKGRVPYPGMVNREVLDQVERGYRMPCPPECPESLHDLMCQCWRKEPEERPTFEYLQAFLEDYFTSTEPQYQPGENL
Data set [16] deals with SRSF protein kinase 1 (Homo sapiens) (UniProt Q96SB4). Description: Inhibition of SRPK1 (unknown origin) assessed as remaining activity at 1 uM by Kinome scan method relative to control.
Sequence of SRSF protein kinase 1 (Homo sapiens) (Q96SB4 whole entry): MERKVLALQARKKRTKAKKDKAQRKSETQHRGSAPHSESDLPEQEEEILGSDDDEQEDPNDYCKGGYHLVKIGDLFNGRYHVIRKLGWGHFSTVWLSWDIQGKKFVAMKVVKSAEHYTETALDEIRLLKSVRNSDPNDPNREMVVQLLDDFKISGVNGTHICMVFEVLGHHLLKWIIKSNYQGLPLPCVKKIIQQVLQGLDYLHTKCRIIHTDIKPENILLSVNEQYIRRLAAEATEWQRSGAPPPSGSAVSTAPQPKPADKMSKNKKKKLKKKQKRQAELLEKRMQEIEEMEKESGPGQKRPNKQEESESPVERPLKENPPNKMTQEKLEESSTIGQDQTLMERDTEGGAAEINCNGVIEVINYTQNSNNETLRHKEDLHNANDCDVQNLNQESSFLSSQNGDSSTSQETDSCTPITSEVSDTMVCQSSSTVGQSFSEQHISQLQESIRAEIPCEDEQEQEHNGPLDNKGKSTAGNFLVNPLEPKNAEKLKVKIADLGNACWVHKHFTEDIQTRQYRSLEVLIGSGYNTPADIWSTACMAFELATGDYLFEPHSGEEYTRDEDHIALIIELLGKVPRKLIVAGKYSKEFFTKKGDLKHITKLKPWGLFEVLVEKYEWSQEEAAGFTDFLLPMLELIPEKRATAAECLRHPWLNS
Data set [17] has as its target Serine/threonine-protein kinase TAO1 (Homo sapiens) (UniProt Q7L7X3). The data set is described as follows: Inhibition of TAOK1 (unknown origin) assessed as remaining activity at 1 uM by Kinome scan method relative to control.
The subject of another data set is Primary hepatocyte. Description: Inhibition of MST1/2 (unknown origin) in mouse Primary hepatocyte cells assessed as H2O2 stimulated MST1/2 autophosphorylation level at 1 to 3 uM by immunoblot analysis. Format: cell-based. The note with it: dose 1-3 µM.
The nature of data set [18]: Tmax in male Sprague-Dawley rat at 5 mg/kg, iv measured for 24 hrs by LC-MS/MS analysis. Format: ADME, organism-based. The note with it: in vivo.
A short description of data set [19]: Cmax in male Sprague-Dawley rat at 10 mg/kg, po measured for 24 hrs by LC-MS/MS analysis. As to conditions: in vivo. The data set is classed as ADME, organism-based. In outline:
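Sprague-Dawley rats, single intravenous or oral dose. Parameters (half-life, AUC, bioavailability) reported in a supplementary table.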

Data set [20] is described as follows: Acute toxicity in wild-type mouse assessed as cell proliferation in kidney at 3 mg/kg,ip administrated daily for 7 days by Ki67 staining. Format: organism-based. As to conditions: in vivo, 168 h, time 7 day. In short, it runs like this: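 Wild-type mice received vehicle or 3 mg/kg i.p. daily for 7 days. Ki67 staining of sections from various tissues with quantification of positive cells, n = 6; means ± SD, Student's t test. Daily weights, physical activity and serum chemistry were also monitored.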

Another data set relates to Mus musculus. The data set is described as follows: Protection against duct ligation-induced mouse assessed as low dead cells at 1 mg/kg, ip administration daily for 10 days by TUNEL staining. The data set is classed as functional, organism-based. The note with it: Liver, time 10.0 day.

Sequence of Inhibitor of nuclear factor kappa-B kinase subunit beta (Homo sapiens) (O14920 whole entry, the tested form may be a part): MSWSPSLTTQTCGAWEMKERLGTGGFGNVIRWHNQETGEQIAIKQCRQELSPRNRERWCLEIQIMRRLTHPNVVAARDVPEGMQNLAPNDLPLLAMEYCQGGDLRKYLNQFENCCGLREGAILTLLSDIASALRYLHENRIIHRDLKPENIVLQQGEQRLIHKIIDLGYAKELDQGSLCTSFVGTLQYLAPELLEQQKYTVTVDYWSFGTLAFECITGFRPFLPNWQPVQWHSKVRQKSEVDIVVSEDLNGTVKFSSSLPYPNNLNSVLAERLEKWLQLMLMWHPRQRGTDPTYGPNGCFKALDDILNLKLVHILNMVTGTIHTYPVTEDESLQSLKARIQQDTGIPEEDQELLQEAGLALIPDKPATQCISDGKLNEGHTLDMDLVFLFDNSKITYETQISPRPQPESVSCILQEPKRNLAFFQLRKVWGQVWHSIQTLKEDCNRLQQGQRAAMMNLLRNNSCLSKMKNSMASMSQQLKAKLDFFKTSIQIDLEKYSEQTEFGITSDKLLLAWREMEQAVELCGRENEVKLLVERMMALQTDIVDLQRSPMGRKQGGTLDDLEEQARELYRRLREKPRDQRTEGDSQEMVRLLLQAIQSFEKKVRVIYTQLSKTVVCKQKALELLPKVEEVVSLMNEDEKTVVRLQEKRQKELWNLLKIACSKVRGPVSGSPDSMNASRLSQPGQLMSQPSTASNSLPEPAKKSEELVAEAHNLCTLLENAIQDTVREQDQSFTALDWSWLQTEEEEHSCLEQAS
Sequence of Serine/threonine-protein kinase TAO1 (Homo sapiens) (Q7L7X3 whole entry): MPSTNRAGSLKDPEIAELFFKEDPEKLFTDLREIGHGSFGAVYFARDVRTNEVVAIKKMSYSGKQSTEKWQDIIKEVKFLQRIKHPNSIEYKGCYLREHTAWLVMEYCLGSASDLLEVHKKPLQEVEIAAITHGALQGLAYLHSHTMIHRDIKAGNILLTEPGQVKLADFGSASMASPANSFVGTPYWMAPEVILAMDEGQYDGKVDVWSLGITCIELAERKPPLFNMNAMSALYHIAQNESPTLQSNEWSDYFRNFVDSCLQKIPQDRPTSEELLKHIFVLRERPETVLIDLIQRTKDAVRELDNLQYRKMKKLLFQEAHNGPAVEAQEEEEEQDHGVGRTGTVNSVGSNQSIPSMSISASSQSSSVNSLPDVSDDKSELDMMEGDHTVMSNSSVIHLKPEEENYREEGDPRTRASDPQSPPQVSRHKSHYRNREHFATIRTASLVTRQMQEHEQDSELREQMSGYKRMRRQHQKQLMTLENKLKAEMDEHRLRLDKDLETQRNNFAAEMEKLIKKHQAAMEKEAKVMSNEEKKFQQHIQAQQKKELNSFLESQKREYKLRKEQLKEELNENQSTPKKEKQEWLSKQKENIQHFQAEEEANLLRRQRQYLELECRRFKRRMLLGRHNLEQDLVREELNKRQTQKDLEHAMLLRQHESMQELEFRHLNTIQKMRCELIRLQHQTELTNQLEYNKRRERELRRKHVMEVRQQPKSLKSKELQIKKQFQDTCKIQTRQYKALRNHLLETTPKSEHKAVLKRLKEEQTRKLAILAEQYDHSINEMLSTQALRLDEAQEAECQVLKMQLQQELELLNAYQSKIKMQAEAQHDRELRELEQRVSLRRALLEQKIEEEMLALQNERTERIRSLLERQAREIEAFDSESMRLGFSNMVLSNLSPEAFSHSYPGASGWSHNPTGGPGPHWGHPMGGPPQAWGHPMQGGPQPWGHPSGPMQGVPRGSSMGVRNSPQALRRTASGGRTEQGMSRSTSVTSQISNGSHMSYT

For `CN1C(=O)c2sccc2N(C)c2nc(Nc3ccc(S(N)(=O)=O)cc3)ncc21`, the 50% inhibitory concentration (IC50) in data set [1] was found to be 1230 nM. For the same compound, the Activity in the data set listed under Homo sapiens was determined as 95%; in data set [2] it was 100%; in [3], 100%; in [4] it was 88%; in data set [5], 91%; in data set [6], 91%. Also, the Activity in data set [7] came out at 100%; in data set [8], 97%; in [9], 49%; in data set [10], 4.6%; in data set [11], 0.15%; in [12], 80%. For the same compound, the Activity in data set [13] was 99%; in [14], 98%; in data set [15], 100%; in data set [16], 65%; in [17], 2.6%; in [20], “Non-Toxic”. Besides, the inhibition entry in the data set with Primary hepatocyte was “Active”. The Tmax in data set [18] turned out to be 4.98 min. In data set [19], this compound displayed a Cmax of 118 ng/mL. Moreover, the result in the data set on Mus musculus was Active.
